Bioassay records: PubChem BioAssay, Columbia University Molecular Screening Center
Insulin prom act: TRM-6 insulin promoter activation; TRM-6 cells, insulin promoter eGFP reporter, imaging; plate-scaled: unstimulated 0, stimulated control 100; activation, % at 2 µM; 0.81% of 130,000 active; AID 1296;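 active means activation at 2 µM above a set limit, confirmed on inspection of the cell images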;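 further: share of cells whose green reporter signal exceeds an intensity cutoff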
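System: human fetal islet-derived TRM-6 cells with tamoxifen-inducible insulin promoter–eGFP reporter; input: seeding density of 1,000 cells per well; buffer or medium: Low-glucose (5.5 mM) medium with tamoxifen; incubation: compound exposure 48 h, 37 °C; measured by: high-content imaging of fixed cells with Hoechst nuclear stain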
* = called active by the depositor. The sample as a whole holds a higher share of hits than the screen did.

SMILES	Insulin prom act
CC1=CC2=NC(=O)/C(=C\c3cccn3CCOc3ccccc3)C(=N)N2O1	2
Cc1ncc([N+](=O)[O-])n1CC(=O)NC1CCCCCC1	0
O=C(O)CN1C(=O)SC(Nc2ccc(Cl)cc2)C1=O (stereo not drawn)	0
CNC(=O)/C(C#N)=C\c1ccc(CNS(=O)(=O)c2ccccc2)o1	3
CCOC(=O)C1=C(CN2CCCCCC2)NC(=O)NC1c1ccc2c(c1)OCO2 (stereo not drawn)	136
OCC1(Cc2ccccc2)CCCN(Cc2cnn(-c3ccccc3)c2)C1 (stereo not drawn)	6
O=C(OCCN(C1=NS(=O)(=O)c2ccccc21)c1ccc(Cl)cc1)c1ccco1	115
Clc1ccc(-c2nnnn2-c2ccc(Cl)c(Cl)c2)cc1Cl	9
O=C(CN1C(=O)S/C(=C/c2ccc(N3CCOCC3)cc2)C1=O)N1CCOCC1	-6
Cc1cccc(OCCCC(=O)NC(C)c2ccccc2)c1 (stereo not drawn)	85*
CCOC(=O)c1nn(-c2cccc(C)c2)c2nnc(Cc3ccc(C)cc3)c(=O)n12	5
CCOC(=O)N1CCN(C(=O)CCNS(=O)(=O)c2ccc3c(c2)c(=O)n(C)c(=O)n3C)CC1	293*
Cc1ccc(-c2nnc(N3CCOCC3)c3ccccc23)cc1S(=O)(=O)NCC1CCCO1 (stereo not drawn)	0
Cc1ccc(NC(=O)c2ccc(CSc3nnnn3C)cc2)cc1	0
CCOC(=O)CSc1nnc(NCC(=O)OC(C)C)c(=O)[nH]1	186
COc1cc(C2NC(=O)C(C#N)=C(S)N2c2ccccc2)ccc1OC(C)C (stereo not drawn)	192
O=C(c1ccccc1)c1ccc(OCC(O)CN2CCOCC2)cc1 (stereo not drawn)	233
C=CCn1c(CNC(=O)c2ccco2)nnc1SCC(=O)N1c2ccccc2Sc2ccccc21	103*
COc1ccccc1Oc1coc2c(CN3CCN(C)CC3)c(O)ccc2c1=O	8
CC1(C)O[C@H]2OC([C@H](O)CON3C(=O)c4ccccc4C3=O)[C@H](O)[C@H]2O1 (stereo partly drawn)	264*
COc1ccc2c(C)nc(Nc3nc(C)cc(C)n3)nc2c1	158
COc1ccc2c(COC(=O)CNC(=O)C34CC5CC(CC(C5)C3)C4)cc(=O)oc2c1	3
Cc1cc2cc(C=C(C#N)C#N)c(Cl)nc2cc1C	-7
CCOC(=O)c1c(NC(=S)Nc2ccc(Cl)cc2)sc(C)c1C	-5
CCOC(=O)c1c(NC(=O)COC(=O)CNC(=O)c2ccco2)sc(C(C)=O)c1C	-5
SMILES	Insulin prom act
CC(C)n1cc(/C=C(\C#N)S(=O)(=O)c2ccccc2)c2ccccc21	9
COc1cc(CNc2nnnn2C)ccc1OCc1ccc(F)cc1Cl	9
CS(=O)(=O)N(CC(N)=O)c1ccc(F)c(Cl)c1	277
O=C(Nc1cccc(S(=O)(=O)N2CCOCC2)c1)[C@@H]1CCCN1S(=O)(=O)c1ccc(Cl)cc1	103
Cc1nnc(NC(=O)CSc2ncn(-c3ccccc3)n2)s1	0
O=C(/C=C/c1ccc(OCCCF)cc1)NCc1ccc(Cl)cc1	223*
COC(=O)c1cn(-c2ccccc2)c(C)c1C(=O)OC	592*
CCN(CC)c1ccc2c(Cl)c(Br)c(=O)oc2c1	133*
O=C(N=C1SCC(=O)N1c1ccccc1)c1ccco1	7
CCOC(=O)c1oc2ccccc2c1NC(=O)COC	123
N#CC(=C1CCCC1)c1nc(-c2ccccc2)cs1	3
Cn1c(C2=C(O)CN(c3ccc4c(c3)OCCO4)C2=N)nc2ccccc21	7
Cc1ccc(-c2n[nH]c(=S)n2-c2ccccc2)cc1	485*
O=C1CSC(c2ccccc2[N+](=O)[O-])N1CCc1ccccc1 (stereo not drawn)	6
CCc1ccc(N2C(=O)CC(N3CCC(C(=O)OC)CC3)C2=O)cc1 (stereo not drawn)	543*
CCN(CC)S(=O)(=O)c1cccc(C(=O)Nc2sc3c(c2C(N)=O)CCCC3)c1	-5
N/C(Cc1cccs1)=N\OC(=O)COc1ccc(Cl)cc1Cl	3
CCn1c(SCC(=O)Nc2cc(C)on2)nnc1-c1cccs1	-7
Cc1nc(NC(=O)COc2ccccc2)sc1C(=O)Nc1ccccc1	4
COc1ccc(COc2ccc(C3C(S(=O)(=O)c4ccccc4)CON3C)cc2OC)cc1 (stereo not drawn)	0
CC(C)=C1C2CCC1C1C(=O)N(NC(=O)COc3ccc(Cl)c(C)c3)C(=O)C21 (stereo not drawn)	0
CCOC(=O)C(CCCOc1ccc(C(C)CC)cc1)C(=O)OCC (stereo not drawn)	0
CCN(Cc1ccccc1)C(=O)C(C)OC(=O)c1cc(S(=O)(=O)Nc2c(C)n(C)n(-c3ccccc3)c2=O)ccc1C (stereo not drawn)	107
Cc1cc(NC(=O)c2cnn3c(C(F)(F)F)cc(-c4ccccc4)nc23)no1	429*
Cc1ccccc1NC(=O)c1cccc(C(F)(F)F)c1	-9
SMILES	Insulin prom act
CCN(CC)CCN(CC(=O)N(C1CCCCC1)C1CCCCC1)C(=O)c1ccco1	7
CCOC(=O)C1CN(S(=O)(=O)c2cccc(C(F)(F)F)c2)c2cc(CC(=O)OC)ccc2O1 (stereo not drawn)	-7
OCc1nc2ccccc2n1CCCOc1ccccc1	-4
c1ccc2sc(NC3=NCN(CCN4CCOCC4)CN3)nc2c1	133
Cc1ccc(S(=O)(=O)N2CCC(C(=O)NCCCOC(C)C)CC2)cc1	-6
CCOc1ccccc1NC1=C(Cl)C(=O)N(c2ccc(OC)cc2)C1=O	3
O=C(c1cccn2c(=O)c3ccccc3nc12)N1CCN(Cc2ccc3c(c2)OCO3)CC1	7
NC1=NC(=O)C2(COC(c3ccncc3)OC2)S1 (stereo not drawn)	9
Cc1ccc(CC2S/C(=N/c3ccccn3)NC2=O)cc1 (stereo not drawn)	0
N#Cc1sc2nc3c(cc2c1N)CCCC3	-64
CCN1C(=O)/C(=C/C=C2/Sc3ccc4ccccc4c3N2CCO)SC1=S	179
Cc1ccc(C(=O)OCC2OC3OC(C)(C)OC3C2O)cc1 (stereo not drawn)	10
COc1c(Cl)cc(Cl)cc1C(=O)n1nc(C)cc1C	219
CC(C)(C)C1CCC(C(=O)OCC(=O)N2CCOCC2)CC1 (stereo not drawn)	7
CC(C)C(c1nnnn1C1CCCCC1)N1CCN(c2ncccn2)CC1 (stereo not drawn)	-3
COc1ccccc1N1CCN(S(=O)(=O)Cc2ccccc2Cl)CC1	-89
N#C/C(=C/c1ccc(N2CCCCC2)o1)C(=O)Nc1ccc(Cl)cc1	270*
COc1cccc(SCC2CSc3nc4ccccc4c(=O)n32)c1 (stereo not drawn)	7
CC12CCC(C(=O)N3CCN(Cc4ccccc4)CC3)(OC1=O)C2(C)C (stereo not drawn)	-3
CCN(C(=O)COC(=O)/C=C/c1ccc(O)c(OC)c1)C1CCS(=O)(=O)C1 (stereo not drawn)	-10
Cc1ccnc(NC(=O)C2CCN(S(=O)(=O)c3cccc4nsnc34)CC2)c1	125*
C[C@H](NC(=O)c1ccco1)C(=O)Nc1ccc(S(=O)(=O)N2CCCC2)cc1	-4
Cc1ccn2c(C(=O)N/N=C/c3ccc(CNC(=O)C(=O)Nc4ccc(C)c(C)c4)o3)c(C)nc2c1	3
Cc1ccccc1-c1nc(Cc2ccc(Cl)cc2)no1	103*
COc1ccc(-c2cc(C(F)F)n3ncc(C(=O)N4CCc5ccccc5C4)c3n2)cc1	393*
